# Screening data as filed in PubChem BioAssay.
# Shown are actives, neighbours in structure and some others; about 1.2% of the full set was active somewhere.
# MsrA act = bovine methionine sulfoxide reductase A activation. purified bovine MsrA, absorbance read-out. activation, % at 10.6 µM. 360,000 tested, 0.3% active; in the data active = activation above about 7.5%;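 note: 0% = vehicle and 100% = reference activator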
# A1 inh = inhibitors of the anti-apoptotic protein A1, read as caspase activation | MEF A1-2A-BIM cells, Caspase-Glo 3/7 luminescence, 3 h; percent of clofoctol response, vehicle zero | AID 2462 | 330,000 tested, 0.066% active | caspase activation, % (concentration not given with the values);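 active = over half of replicate activation scores above 10%, or exactly half above 10 with the replicate mean above 10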
# proCasp7 act = counter-screen: procaspase-7 (human) activation; P55210; recombinant procaspase-7, Ac-DEVD-pNA absorbance 405 nm; D23A/D198A/D206A triple mutant, cannot self-cleave; scale: DMSO 0, 5 µM enzyme 100; activation, % at 8.5 µM; 330,000 tested, 0.093% active;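 active = percent activation above the screen-wide mean plus 3 SD, cut at about 25% in these data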
# Target sequence (P55210 whole entry D23A/D198A/D206A): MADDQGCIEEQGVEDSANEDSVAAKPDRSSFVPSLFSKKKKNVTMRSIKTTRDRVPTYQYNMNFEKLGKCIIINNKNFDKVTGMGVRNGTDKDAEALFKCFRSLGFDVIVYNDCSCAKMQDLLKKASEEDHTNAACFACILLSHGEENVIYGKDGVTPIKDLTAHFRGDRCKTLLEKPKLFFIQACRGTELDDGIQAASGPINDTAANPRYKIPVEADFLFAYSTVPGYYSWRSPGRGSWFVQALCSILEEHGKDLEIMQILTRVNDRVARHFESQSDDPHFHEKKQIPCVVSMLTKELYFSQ
#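 Assay system: Uncleavable procaspase-7 mutant enzyme / Input: 2 µM procaspase-7 mutant as dispensed / Dosing: single nominal 8.5 µM compound dose, 0.8% DMSO final / Timing: 1 h enzyme–compound preincubation and 2 h substrate reaction, both 25 °C / Detection: p-Nitroaniline absorbance at 405 nm, read at 0 and 120 min / Replication: singlicate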
# proCasp3 act = activates human procaspase-3; activation, % at 8.5 µM; P42574; AID 463141; recombinant procaspase-3 D3A, Ac-DEVD-pNA absorbance 405 nm; 330,000 tested, 0.11% active;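 active = activation above the mean of all tested compounds plus 3 SD, cut at about 21% in these data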;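 note: 0% = DMSO alone and 100% = DMSO wells spiked with extra 5 µM PC-3 D3A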
# Target sequence (P42574 whole entry D9A/D28A/D175A): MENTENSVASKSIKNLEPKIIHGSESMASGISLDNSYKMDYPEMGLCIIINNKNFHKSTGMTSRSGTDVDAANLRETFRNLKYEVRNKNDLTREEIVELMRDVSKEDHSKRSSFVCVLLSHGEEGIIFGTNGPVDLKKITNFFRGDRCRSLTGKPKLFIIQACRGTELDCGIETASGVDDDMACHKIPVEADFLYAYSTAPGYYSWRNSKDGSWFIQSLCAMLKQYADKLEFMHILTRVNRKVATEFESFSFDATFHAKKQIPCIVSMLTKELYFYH
#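 Evaluation: percent activation relative to control range; Material: Procaspase-3 D3A mutant, all three cleavage aspartates alanine; Compound: single dose, 8.5 µM nominal compound, 0.8% DMSO; Replication: one well per compound; Signal: absorbance at 405 nm, 0 and 120 min; Schedule: 1 h preincubation plus 2 h reaction at 25 °C.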
# MsrA inh = bovine MsrA inhibition; purified bovine MsrA, absorbance read-out; inhibition, % at 15.5 µM; 360,000 tested, 0.75% active; AID 651718; in the data active = inhibition above about 4.5%;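 note: 0% = vehicle wells with enzyme and 100% = reference inhibitor wells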
# procasp7 triplic = counter-screen: procaspase-7 (human) activation in triplicate; AID 488941; recombinant procaspase-7, Ac-DEVD-pNA absorbance; asp23/198/206-to-Ala mutant, cannot self-cleave; shares compounds with proCasp3 act; activation, % at 8.5 µM; 210 tested, under 10 active;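 active = mean activation above a set limit taken from an earlier procaspase-7 screen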;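 note: 0% = DMSO wells and 100% = DMSO plus 5 µM procaspase-7 enzyme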
# procasp3 conf = procaspase-3 (human) activation, confirmed; recombinant PC-3 D3A, Ac-DEVD-pNA absorbance 405 nm; 100% is higher-enzyme control; AID 488954; shares compounds with proCasp3 act; activation, % at 8.5 µM; 210 tested, 10% active;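 active = mean activation above a set limit carried over from the earlier primary screen, cut at about 22% in these data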
# * hit, by the source's call; x = not tested or not shown.
SMILES,MsrA act,A1 inh,proCasp7 act,proCasp3 act,MsrA inh,procasp7 triplic,procasp3 conf
C/C(=N\NC(=O)c1ccc(O)cc1)c1cc2ccccc2o1,-4,0,5,-4,4.6*,x,x
CC1OC(CC(=O)O)CC2=C1C(=O)c1c(O)cccc1C2=O (configuration not stated),67*,x,x,x,9.9*,x,x
CC(=O)C1=C(O)C(=O)N(c2cc(C(C)(C)C)on2)C1c1ccc(C(C)C)cc1 (configuration not stated),-4,1,-12,-8,x,x,x
CN1/C(=C/C(=O)c2ccc(Cl)cc2)Sc2cc3c(cc21)OCO3,-3,0,11,40*,0,-13,2
CCC(=O)c1ccc(OCC(=O)c2ccc3c(c2)NC(=O)CO3)cc1,-3,-1,4,23*,1,4,4
O=C(Cc1c[nH]c2ccccc12)Nc1ccc(Nc2cccnc2)c(-c2ccc(-c3ccccc3)cc2F)c1,x,x,x,x,3,x,x
C[C@@H]1CN([C@H](C)CO)C(=O)c2cc(Br)cnc2O[C@H]1CN(C)C(=O)c1ccc(F)cc1,x,x,x,x,1,x,x
COc1ccc(OC)c(/C=C/C(=O)OCC(=O)Nc2cccc(Oc3ccccc3)c2)c1,4,-1,17,23*,0,-22,-14
CCN(CC)C(=O)c1ncn2c1C(=O)N[C@H](C)C2,x,x,x,x,0,x,x
O=C1OCCN1C(=O)[C@H]1[C@H](c2ccc(Cl)cc2)C(c2ccc(F)cc2)=NN1c1ccc(Br)cc1,-10,x,16,27*,4,-23,-13
CCNC(=O)COC(=O)c1cc(C)n(-c2ccccc2)c1C,-2,0,3,-3,0,x,x
O=C(N/N=C\c1ccccc1OCc1ccccc1)c1ccco1,-6,0,-1,-1,3,x,x
N#CCCCc1cc2cc(F)ccc2cn1,-3,0,-4,2,-1,x,x
O=C(N/N=C\c1c(O)ccc2ccccc12)c1ccc(O)cc1,-3,1,3,21*,1,-14,-15
CC(=O)Oc1cccc2c1C(=O)c1c(OC(C)=O)cc(C(=O)O)cc1C2=O,-1,-2,16,26*,2,17,32*
CCOC(=O)C1=C(C)OC(N)=C(C#N)C1c1ccsc1 (configuration not stated),1,0,-7,0,x,x,x
S=C(SCc1cc(Cl)cc2c1OCOC2)N1CCSCC1,x,x,x,x,3,x,x
CN(C(=O)c1ccc(NC(=O)Cc2cccc(NC(=O)C3CCCN(C(=O)C4CCCCC4)C3)c2)cc1)C1CCCC1 (configuration not stated),-2,0,1,-7,-1,x,x
O=C(O)CCN=C1CCCc2ccccc2N1,-5,-1,4,-1,0,x,x
O=S(=O)(NC1CCCCC1)c1ccc(S(=O)(=O)N2CCN3CCCC3C2)cc1 (configuration not stated),-2,0,9,37*,0,3,5
CCCCCCc1cc2cc(C(=O)OCC)c(=O)oc2cc1O,-10,0,20,36*,1,-21,-13
Cn1c(SCc2ccccc2F)nc2ccccc2c1=O,0,0,6,22*,-1,1,3
O=C(Nc1c(F)c(F)c(F)c(F)c1F)OC[C@@H]1CSCCS(=O)(=O)N1,x,x,x,x,-2,x,x
C=CCN(c1ccccc1)S(=O)(=O)c1cccc(C(=O)Oc2ccc3c(C)cc(=O)oc3c2)c1,-3,0,21,21*,2,-7,-7
O=c1cc(CN2CCN(S(=O)(=O)c3ccc4c(c3)OCCO4)CC2)c2ccc(O)cc2o1,-11,0,24,22*,1,-22,-14
SMILES,MsrA act,A1 inh,proCasp7 act,proCasp3 act,MsrA inh,procasp7 triplic,procasp3 conf
CC(C)CNc1ncnc2c1ncn2[C@H]1CN(Cc2ccc(C(=O)O)cc2)C[C@@H](CO)O1,-3,x,x,x,0,x,x
Cn1c(=O)c2c(nc(SCC(=O)O)n2Cc2cccc(C(F)(F)F)c2)n(C)c1=O,-5,0,-3,2,0,x,x
O=C(c1cccnc1)N1CCC2CC1c1c(Cl)cccc12 (configuration not stated),-8,x,x,x,1,x,x
CCOC(=O)C1CCN(C(=O)COC(=O)CN(C)S(=O)(=O)c2ccc(NC(C)=O)cc2)CC1,-4,0,9,2,-1,x,x
COC(=O)[C@]1(C)N[C@H](CN(C)S(=O)(=O)c2ccc(-c3ccccc3)cc2)[C@@H]2C(=O)N(C)C(=O)[C@@H]21,-2,x,1,10,0,x,x
C[C@@H]1ON(C)[C@H]2C[C@H]3c4[nH]c5c(-c6ccc7c(c6)OCO7)cccc5c4CCN3C(=O)[C@@H]12,x,x,x,x,0,x,x
CCCc1nnc(NC(=O)c2ccncc2)s1,-8,-2,-1,5,2,x,x
O=C(CC1SCCNC1=O)Nc1cccc(C(F)(F)F)c1 (configuration not stated),-17,0,6,67*,-1,1,4
Cc1c(O)ccc2c(CN3CCN(C/C=C/c4ccccc4)CC3)cc(=O)oc12,-2,1,23,24*,0,-20,-15
COc1ccc(C(=O)N/C(=C\c2cccs2)c2nc3ccccc3[nH]2)cc1OC,-4,1,6,6,6.0*,x,x
CC(=O)c1c(C)[nH]c(C(=O)OCC(=O)N2c3ccccc3NC(=O)C2(C)C)c1C,-9,-1,24,30*,0,1,5
COc1cccc(/C=N/NC(=O)c2ccc(-c3ccccc3)cc2)c1O,-5,0,-17,-19,2,x,x
O=C(NCCCN1CCOCC1)C1CCN(S(=O)(=O)c2ccccc2)CC1,-2,0,3,17,-1,x,x
CCCC(=O)N(Cc1cc(=O)[nH]c2ccccc12)c1ccccc1,-3,1,7,74*,1,3,5
COC(=O)c1ccc(Nc2nnc(-c3ccc(C)c(S(=O)(=O)NCC4CCCO4)c3)c3ccccc23)cc1 (configuration not stated),-3,0,-1,-3,2,x,x
O=C1C2C(c3ccccc3)=NN(c3ccccc3)C2C(=O)N1c1ccccc1 (configuration not stated),-1,0,25,23*,0,36*,47*
Cc1cc(NN)nc(NS(=O)(=O)c2ccccc2)n1,0,-1,1,-6,1,x,x
Cc1cc2nn(-c3cccc4ccccc34)nc2cc1N,-2,0,5,22*,1,5,24*
CCCN(CCC)Cc1c(C(=O)N/N=C/C(C)=C\c2ccco2)nnn1-c1nonc1N,0,0,-9,1,2,x,x
